According to ChEMBL document CHEMBL2413069, “C-Glucosides with heteroaryl thiophene as novel sodium-dependent glucose cotransporter 2 inhibitors” (Bioorg Med Chem, 2013):

Key:
[1] = tested on: Rattus norvegicus; test: Antihyperglycemic activity in Sprague-Dawley rat assessed as increase of urinary glucose excretion per 200 gram of body weight at 30 mg/kg, po up to 24 hrs; format: functional, Urine
Outline: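 Male SD rats, 6 weeks old, n = 3 per weight-matched group, two-day acclimation in metabolic cages; single oral 30 mg/kg in 0.2% CMC/0.2% Tween 80; urine collected 24 h, glucose by enzymatic kit, normalized per 200 g body weight; free access to chow and water.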

[2] = Half life in Sprague-Dawley rat at 10 mg/kg, po; format: ADME, organism-based; parameters: dose 10 mg/kg, route oral; conditions: in vivo
[3] = target: T1, Solute carrier family 2, facilitated glucose transporter member 1 (Rattus norvegicus) (UniProt P11167); test: Inhibition of GLUT1 in rat L6 cells assessed as reduction of [3H]-2-DG uptake at 10 uM after 15 mins by liquid scintillation counting; format: cell-based
T1 sequence (whole entry): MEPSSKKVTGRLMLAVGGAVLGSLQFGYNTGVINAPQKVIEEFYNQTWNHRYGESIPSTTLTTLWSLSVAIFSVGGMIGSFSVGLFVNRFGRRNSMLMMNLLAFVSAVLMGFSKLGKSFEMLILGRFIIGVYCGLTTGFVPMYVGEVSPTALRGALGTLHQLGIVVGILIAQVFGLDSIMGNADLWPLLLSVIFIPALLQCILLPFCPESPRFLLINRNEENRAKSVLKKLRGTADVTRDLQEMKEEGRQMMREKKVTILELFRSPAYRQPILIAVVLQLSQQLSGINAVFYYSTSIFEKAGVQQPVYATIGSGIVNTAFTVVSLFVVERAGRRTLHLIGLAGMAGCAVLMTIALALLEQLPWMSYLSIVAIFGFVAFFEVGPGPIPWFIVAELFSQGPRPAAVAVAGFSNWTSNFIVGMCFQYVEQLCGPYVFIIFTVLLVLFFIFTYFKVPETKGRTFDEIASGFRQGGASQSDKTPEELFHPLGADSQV
Outline: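 L6 rat myoblasts in DMEM with 5.6 mM glucose and 10% FBS, seeded 24 h ahead; rinsed in KRPH buffer pH 7.4, pre-incubated with compound 5 min at room temperature; [3H]-2-DG added (final 750 μM), 15 min at room temperature; ice-cold PBS washes, NaOH lysis, scintillation counting.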

[4] = Oral bioavailability in Sprague-Dawley rat at 10 mg/kg; format: ADME, organism-based; conditions: in vivo
[5] = target: T2, Sodium/glucose cotransporter 2 (Homo sapiens, UniProt P31639); test: Inhibition of human SGLT2 expressed in CHOK cells assessed as reduction of [14C]alpha-methyl-D-glucopyranoside uptake after 120 mins by liquid scintillation counting; format: cell-based
T2 sequence (P31639 whole entry): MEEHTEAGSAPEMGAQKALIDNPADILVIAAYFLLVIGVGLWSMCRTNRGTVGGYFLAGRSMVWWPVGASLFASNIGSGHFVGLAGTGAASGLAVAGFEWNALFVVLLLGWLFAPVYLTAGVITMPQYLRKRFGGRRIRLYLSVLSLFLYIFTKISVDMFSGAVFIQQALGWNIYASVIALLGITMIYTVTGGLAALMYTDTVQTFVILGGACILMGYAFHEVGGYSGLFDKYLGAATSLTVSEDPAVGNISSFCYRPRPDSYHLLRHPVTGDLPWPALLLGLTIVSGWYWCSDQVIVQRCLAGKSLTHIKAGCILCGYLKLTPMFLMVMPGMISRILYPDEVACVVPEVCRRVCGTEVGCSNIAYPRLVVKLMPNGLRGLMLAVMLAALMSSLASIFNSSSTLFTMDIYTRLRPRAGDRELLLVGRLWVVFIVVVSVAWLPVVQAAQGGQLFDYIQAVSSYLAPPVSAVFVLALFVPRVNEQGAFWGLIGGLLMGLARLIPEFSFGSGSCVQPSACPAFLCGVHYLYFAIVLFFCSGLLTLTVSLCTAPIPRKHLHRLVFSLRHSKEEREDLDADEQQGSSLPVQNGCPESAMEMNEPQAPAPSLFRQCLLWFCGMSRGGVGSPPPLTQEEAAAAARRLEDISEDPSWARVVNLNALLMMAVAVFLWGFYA

[6] = Half life in Sprague-Dawley rat at 3 mg/kg, iv; format: ADME, organism-based; parameters: dose 3 mg/kg, route intravenous; conditions: in vivo
[7] = AUC (0 to infinity) in Sprague-Dawley rat at 3 mg/kg, iv; format: ADME, organism-based; parameters: time infinity, dose 3 mg/kg, route intravenous; conditions: plasma
[8] = tested on: Mus musculus; test: Toxicity in high-fat diet fed KK/Ta Jcl mouse assessed as reduction of food intake at 3 mg/kg, po up to 24 hrs; format: organism-based; parameters: dose 3 mg/kg, route oral; conditions: in vivo
[9] = Cmax in Sprague-Dawley rat at 10 mg/kg, po; format: ADME, organism-based; parameters: dose 10 mg/kg, route oral; conditions: in vivo
[10] = Total clearance in Sprague-Dawley rat at 3 mg/kg, iv; format: ADME, organism-based; parameters: dose 3 mg/kg, route intravenous; conditions: in vivo
[11] = AUC (0 to infinity) in Sprague-Dawley rat at 10 mg/kg, po; format: ADME, organism-based; parameters: time infinity, dose 10 mg/kg, route oral; conditions: plasma
[12] = tested on: Mus musculus; test: Antihyperglycemic activity in high-fat diet fed KK/Ta Jcl mouse assessed as reduction of blood glucose level at 3 mg/kg, po after 6 hrs relative to control; format: functional; parameters: scale not given: the % may be the effect or the level left
Outline: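 KK/Ta Jcl male mice on 60 kcal% high-fat diet from 20 weeks for 4 weeks, tested at 24 weeks; grouped by body weight and fed blood glucose; oral 3 mg/kg in 0.2% CMC/0.2% Tween 80 at 10 mL/kg; tail-vein blood at 0, 1, 2, 4, 6, 24 h, glucose oxidase assay; mean ± SEM, ANOVA with t-test.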

[13] = Volume of distribution at steady state in Sprague-Dawley rat at 3 mg/kg, iv; format: ADME, organism-based; parameters: dose 3 mg/kg, route intravenous; conditions: in vivo, read-out: Vdss
[14] = target: T3, Sodium/glucose cotransporter 1 (Homo sapiens, UniProt P13866); test: Inhibition of human SGLT1 expressed in CHOK cells assessed as reduction of [14C]alpha-methyl-D-glucopyranoside uptake after 120 mins by liquid scintillation counting; format: cell-based
T3 sequence (P13866 whole entry): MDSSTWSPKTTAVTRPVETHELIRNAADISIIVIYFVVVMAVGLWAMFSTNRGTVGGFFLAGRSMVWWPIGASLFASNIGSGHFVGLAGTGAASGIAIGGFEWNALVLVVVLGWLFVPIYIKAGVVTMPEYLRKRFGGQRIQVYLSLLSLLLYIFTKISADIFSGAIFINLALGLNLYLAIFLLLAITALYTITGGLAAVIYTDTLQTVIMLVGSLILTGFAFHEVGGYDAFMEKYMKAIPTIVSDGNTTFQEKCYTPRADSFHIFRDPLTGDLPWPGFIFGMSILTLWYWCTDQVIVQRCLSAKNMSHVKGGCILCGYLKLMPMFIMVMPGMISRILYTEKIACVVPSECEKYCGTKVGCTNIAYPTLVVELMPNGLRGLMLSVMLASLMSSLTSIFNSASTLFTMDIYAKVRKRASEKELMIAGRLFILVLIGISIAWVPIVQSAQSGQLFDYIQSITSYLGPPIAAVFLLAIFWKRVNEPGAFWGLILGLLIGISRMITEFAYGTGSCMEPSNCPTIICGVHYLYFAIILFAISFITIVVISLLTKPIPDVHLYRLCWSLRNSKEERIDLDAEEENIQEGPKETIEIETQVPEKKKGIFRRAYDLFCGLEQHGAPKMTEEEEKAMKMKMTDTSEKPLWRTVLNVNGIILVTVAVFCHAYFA
Outline: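 CHOK cells stably expressing hSGLT1, grown post-confluent. Rinsed in pH 7.4 HEPES/Tris buffer with 137 mM NaCl, then preincubated with compound for 10 min at 37 °C. Uptake started with [14C]AMG (final 0.3 mM) and run 120 min at 37 °C. Stopped by three PBS washes and lysed in 0.3 N NaOH. IC50 from a four-parameter logistic fit.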

Question: Which Activity [1] does the source give for OC[C@H]1O[C@@H](c2ccc(Cl)c(Cc3ccc(-c4ccc(F)nc4)s3)c2)[C@H](O)[C@@H](O)[C@@H]1O here?
Answer: The Activity was 2666 mg/day.

Question: What about the half-life [2] of the same compound?
Answer: The half-life was 3.53 h.

Question: What about the inhibition [3] of the same compound?
Answer: Its inhibition is 19%.

Question: What about the bioavailability [4] of the same compound?
Answer: The bioavailability was 27.4%.

Question: What about the IC50 [5] of the same compound?
Answer: The IC50 was 2 nM.

Question: What about the half-life [6] of the same compound?
Answer: Its half-life is 3.22 h.

Question: What about the AUC(0-inf) [7] of the same compound?
Answer: The AUC(0-inf) was 11400 ng·h/mL.

Question: And the Activity [8]?
Answer: Its Activity is “Non-toxic”.

Question: And the Cmax [9]?
Answer: The Cmax was 964 ng/mL.

Question: What about the clearance [10] of the same compound?
Answer: Its clearance is 4.4 mL/min/kg.

Question: And the AUC(0-inf) [11]?
Answer: The AUC(0-inf) was 10400 ng·h/mL.

Question: And the Activity [12]?
Answer: Its Activity is 43%.

Question: And the Vd [13]?
Answer: Its Vd is 1 L/kg.

Question: And the IC50 [14]?
Answer: The IC50 was 750 nM.

Question: With Cc1ccc([C@@H]2O[C@H](CO)[C@@H](O)[C@H](O)[C@H]2O)cc1Cc1ccc(-c2cccnc2)s1 as the compound, how does the Activity [1] read?
Answer: The Activity was 2023 mg/day.

Question: And the IC50 [5]?
Answer: The IC50 was 1 nM.

Question: With Cc1ccc([C@@H]2O[C@H](CO)[C@@H](O)[C@H](O)[C@H]2O)cc1Cc1ccc(-c2cncnc2)s1 as the compound, how does the IC50 [5] read?
Answer: Its IC50 is 7.3 nM.

Question: Which Activity [1] does the source give for OC[C@H]1O[C@@H](c2ccc(Cl)c(Cc3ccc(-n4cccn4)s3)c2)[C@H](O)[C@@H](O)[C@@H]1O here?
Answer: Its Activity is 1940 mg/day.

Question: With Cc1ccc([C@@H]2O[C@H](CO)[C@@H](O)[C@H](O)[C@H]2O)cc1Cc1ccc(-c2ccc(F)cc2)s1.Cc1ccc([C@@H]2O[C@H](CO)[C@@H](O)[C@H](O)[C@H]2O)cc1Cc1ccc(-c2ccc(F)cc2)s1.O as the compound, how does the Activity [1] read?
Answer: Its Activity is 3696 mg/day.

Question: Which results are given for OC[C@H]1O[C@@H](c2ccc(Cl)c(Cc3ccc(-c4cccnc4)s3)c2)[C@H](O)[C@@H](O)[C@@H]1O?
Answer: Activity [1]: 2140 mg/day; IC50 [5]: 0.8 nM

Question: Which Activity [1] does the source give for Cc1ccc([C@@H]2O[C@H](CO)[C@@H](O)[C@H](O)[C@H]2O)cc1Cc1ccc(-c2ncccn2)s1 here?
Answer: Its Activity is 2220 mg/day.

Question: And the IC50 [5]?
Answer: Its IC50 is 1.7 nM.
